Screens (PubChem BioAssay)
Yeast lifespan up: yeast lifespan extension | S. cerevisiae growth with nicotinamide, OD615; deaD strain in restrictive glucose medium | inhibition of the nicotinamide effect, % at 10 µM | AID 775 | 130,000 tested, 0.68% active;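 active = inhibition above a set limit, placed 3 SD over the median of all compounds, cut at about 26% in these data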;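 note: 0% = nicotinamide-treated wells and 100% = cells grown without nicotinamide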
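assay system = DeaD-strain S. cerevisiae | measured by = absorbance at 615 nm | probe or stimulus = nicotinamide 1.5 mM | buffer or medium = CSMM-D glucose medium, restrictive | times = 48 h at 30 °C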
Yeast growth inh: reduces growth of yeast BB579 in restrictive medium; S. cerevisiae BB579 growth, OD615, 48 h; inhibition, % at 10 µM; 140,000 tested, 0.51% active;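 active = inhibition above a set limit, 3 SD over the mean compound inhibition, cut at about 44% in these data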
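Assay system: S. cerevisiae DeaD strain BB579 yeast. Medium: CSMM-D restrictive synthetic medium containing dextrose (glucose). Times: 4 h cell preincubation, 48 h compound exposure, 30 °C humidified. Signal: OD615 turbidity measurement. Benchmarks: positive control amphotericin B 10 µg/mL.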
TNAP act hiacc: increases human TNAP activity under high phosphate acceptor concentration. P05186. purified TNAP, CDP-star luminescence, 1 M DEA, 30 min; active compounds read high; 0 = EDTA background, 1 = DMSO-only activity. activation factor at 20 µM. 200,000 tested, under 10 active. AID 1136;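 active = activation factor at least 2 at 20 µM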
Target sequence (P05186 whole entry, looked up): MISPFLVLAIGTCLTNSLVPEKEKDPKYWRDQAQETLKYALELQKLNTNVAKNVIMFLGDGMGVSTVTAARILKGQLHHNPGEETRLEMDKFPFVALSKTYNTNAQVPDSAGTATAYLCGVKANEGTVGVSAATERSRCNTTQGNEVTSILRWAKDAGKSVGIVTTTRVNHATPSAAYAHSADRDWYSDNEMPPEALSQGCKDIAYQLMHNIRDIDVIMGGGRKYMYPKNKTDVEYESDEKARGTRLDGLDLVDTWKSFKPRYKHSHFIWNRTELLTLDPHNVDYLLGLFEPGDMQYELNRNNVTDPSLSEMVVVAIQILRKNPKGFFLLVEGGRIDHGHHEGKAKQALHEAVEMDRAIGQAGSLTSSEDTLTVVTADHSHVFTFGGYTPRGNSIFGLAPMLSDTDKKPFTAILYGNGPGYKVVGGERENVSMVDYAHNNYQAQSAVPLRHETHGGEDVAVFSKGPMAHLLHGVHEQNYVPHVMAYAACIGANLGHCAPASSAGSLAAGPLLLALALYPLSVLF
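Control set: EDTA negative control, DMSO positive control / Assay system: human TNAP / Quantity: TNAP 1/800 final / Evaluation: TNAP activation factor scaled between EDTA and DMSO control wells / Measured by: luminescent substrate turnover signal / Compound dosing: one dose, 20 µM / Times: 30 min enzyme reaction at room temperature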
TNAP inh no acc: TNAP (human) inhibition, acceptor-free conditions. P05186. purified TNAP, CDP-star luminescence, 30 min. inhibition, % at 20 µM. 200,000 tested, 0.26% active;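 active = tissue-nonspecific alkaline phosphatase inhibition above about 50% at 20 µM in the single-dose screen, limit read from the data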;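 note: 0% = DMSO negative control and 100% = EDTA positive control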
TNAP inh hi DEA: inhibitors of human TNAP at high phosphate acceptor concentration | AID 1135 | 200,000 tested, 0.03% active | P05186 | inhibition, % at 20 µM | purified TNAP, CDP-star luminescence, 1 M DEA;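 active = over 50% inhibition of tissue-nonspecific alkaline phosphatase at 20 µM in the single-dose screen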;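 note: plate controls were DMSO wells for no effect and EDTA-quenched wells as full inhibition for full effect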
RAM network inh: blocks the yeast RAM network. inhibition, % at 50 µM. S. cerevisiae dse1pr::URA3 reporter, 5-FOA growth OD615, 2 d; analog-sensitive cbk1-as2 kinase mutant strain. 190,000 tested, 1.8% active;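 active = inhibition above a set limit, 3 SD over mean compound inhibition, cut at about 8.4% in these data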;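 note: 0% = DMSO-only wells with no growth and 100% = 10 µM 1-NA-PP1 full growth; inhibition rescues growth on 5-FOA so higher OD means more RAM inhibition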
RAM efflux-def: restores 5-FOA growth of efflux-deficient yeast; max inhibition, %; 1,200 tested, under 10 active; S. cerevisiae efflux-deficient reporter strain, 5-FOA growth OD615, 2 days; shares compounds with RAM network inh; call rule not given here;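 note: plate controls were vehicle for no effect and reference inhibitor for full effect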
Starred values were filed as active, the others as inactive; · = no result given. A selection: hits, their analogues and other compounds. The true share with any hit is near 2.8%.

SMILES | Yeast lifespan up | Yeast growth inh | TNAP act hiacc | TNAP inh no acc | TNAP inh hi DEA | RAM network inh | RAM efflux-def
Cc1ccc(CNC(=O)CNC(=S)N(Cc2ccccc2)Cc2ccccc2F)cc1 | · | · | 1.1 | -33.4 | -11.4 | 11.5* | 4.4
Cn1c(=O)c2cc(S(=O)(=O)NCCC(=O)NCC3CCCO3)ccc2n(C)c1=O (stereo unspecified) | -3.0 | -13.0 | 1 | -3.6 | 1.6 | 1.2 | ·
Cc1ccc(N(C(=O)Cn2nnc3ccccc32)C(C(=O)NCc2ccccc2)c2ccccn2)cc1 (stereo unspecified) | -1.9 | -25.1 | 1 | -10.3 | 0.3 | 1.6 | ·
Cc1ccc(/C=N/NC(=O)CCCOc2ccc(Cl)cc2Cl)cc1 | 4.5 | -39.0 | 1 | 2.2 | -0.3 | 12.3* | 1.0
CCOC(=O)c1cccc(NC(=O)CSc2nnc(COc3ccccc3)n2CC)c1 | -5.9 | -33.1 | 1 | -5.3 | -1.8 | 13.7* | 2.8
CCOC(=O)Cn1nnnc1CN(Cc1cccs1)Cc1cc2cc(C)ccc2[nH]c1=O | -12.1 | -17.4 | 1 | -4.9 | -1.9 | 2.3 | ·
C/C(=N\Nc1nc2c(s1)CCCC2)c1ccc(Cl)cc1 | -24.6 | 25.2 | 1 | -30.4 | 3.7 | 12.6* | 1.4
Cn1c(SCc2cccc(Cl)c2)nc(C(F)(F)F)cc1=O | -1.8 | -16.5 | 1 | -1.6 | -1.1 | 3.3 | ·
CN(C)c1ccc(N=Nc2ccccc2C(=O)OCC(=O)Nc2ccccc2C(F)(F)F)cc1 | 28.8* | -24.4 | 0.7 | 27.7 | 28.6 | 20.5* | 4.6
S=C(Nc1ccc(Cl)cc1)c1nc2ccccc2[nH]1 | -5.7 | -11.8 | 1 | -79.8 | -0.1 | 0.9 | ·
COc1cccc(NC(=O)COC(=O)/C=C/c2ccc(Cl)cc2Cl)c1 | -5.5 | -20.4 | 1 | -2.8 | -2.4 | 7.0 | ·
COc1ccccc1/C=C(/C(=O)OCC(=O)Nc1ccccc1C(C)C)c1ccccc1 | 3.1 | -45.6 | 1 | 2.2 | 2.5 | 11.9* | 2.6
CSc1c(SCc2ccccc2)cnn(-c2ccccc2)c1=O | -0.1 | -21.6 | 1 | -4.5 | -0.5 | 7.0 | ·
CCN(Cc1ccccc1)c1ccc(/C=N/NS(=O)(=O)c2cccc([N+](=O)[O-])c2)cc1 | 0.1 | -37.0 | 1 | -12.9 | 1.1 | 14.4* | 3.2
Cc1cc(Cl)ccc1OCC(=O)N/N=C1\CCCc2ccccc21 | -11.8 | -1.2 | 1 | -3.6 | 0.1 | 15.0* | 3.0
CCCc1cc(-c2[nH]ncc2-c2ccc3c(c2)OCCCO3)c(O)cc1OC | -15.5 | -31.9 | 1 | -0.5 | 0.0 | 8.1 | ·
CCNc1ccc2noc3c2c1C(=O)c1ccccc1-3 | · | -11.6 | 0.7 | 26.2 | 32.2 | 19.9* | 8.7
CCN1C(=O)/C(=C\c2cn(-c3ccccc3)nc2-c2cccnc2)SC1=S | · | · | 0.9 | -9.6 | 10.0 | 2.9 | ·
CCCn1c(=O)c(C(=O)NCc2ccc(OC)c(OC)c2)c(O)c2ccccc21 | -2.1 | -11.3 | 1 | -9.2 | -3.9 | 17.1* | 2.0
CCOC(=O)Cc1csc(NC(=O)c2c(O)c3ccccc3n(CC(C)C)c2=O)n1 | 69.2* | -105.1 | 1 | -3.3 | -4.1 | 13.2* | 3.1
O=C(O)c1ccc(CS(=O)(=O)c2cccc(C(F)(F)F)c2)o1 | -23.0 | -6.6 | 1 | -6.1 | -3.0 | 0.4 | ·
O=C(Cc1ccccc1)NCC(=O)OCC(=O)c1ccc(OC(=O)c2ccccc2)cc1 | -1.9 | -17.7 | 1 | -12.8 | -4.9 | 4.0 | ·
COc1ccc(OC)c(C(=O)CSc2nccc(-c3ccc(Br)cc3)n2)c1 | -5.2 | -18.2 | 1 | 2.1 | -4.4 | 1.1 | ·
O=C(Nc1ccccc1-c1nnc(SCc2ccccc2)o1)c1ccccc1 | 6.6 | -22.4 | 1.1 | -9.6 | -5.1 | 19.1* | 4.4
Cc1cc2c(C)ccc(C)c2nc1SCC(=O)c1cccs1 | -12.9 | -41.9 | 1 | -17.9 | -1.8 | 13.5* | 1.5
SMILES | Yeast lifespan up | Yeast growth inh | TNAP act hiacc | TNAP inh no acc | TNAP inh hi DEA | RAM network inh | RAM efflux-def
Cc1ccc(/C=C/C(=O)OCC(=O)Nc2ccccc2Sc2ccccc2)cc1 | 9.8 | -28.5 | 1 | -5.4 | -4.6 | 19.4* | 6.5
CCCCCCNC(=O)c1cc(-c2ccco2)nc2ccccc12 | · | -47.4 | 1 | -0.5 | 3.0 | 13.3* | 2.5
O=C(CNC(=S)N(Cc1ccccc1)Cc1ccccc1F)NCc1ccccc1 | · | · | 1.1 | -27.4 | -7.8 | 7.4 | ·
N#CC(c1ccc(F)cc1)c1ccc(C(=O)c2ccccc2)cc1 (stereo unspecified) | -6.8 | -15.2 | 1 | -6.8 | 0.1 | 16.5* | 3.6
Cc1ccc(Cl)cc1N1CCN(S(=O)(=O)c2ccc3[nH]c(=O)c(=O)[nH]c3c2)CC1 | · | · | 1.1 | -70.6 | -6.9 | 12.2* | 2.3
S=C(NCCC(c1ccccc1)c1ccccc1)Nc1cccc(Cl)c1 | 1.2 | 39.8 | 1.2 | -84.4 | -24.0 | 14.5* | 4.8
CCOC(=O)CC(=O)CSc1nc(N)c(C#N)c(-c2ccc(Cl)cc2)c1C#N | 1.6 | -19.8 | 1 | -11.1 | -4.1 | 13.2* | 3.3
O=C(NCC1CCCO1)C1CC(c2ccc(Cl)c(Cl)c2)=NO1 (stereo unspecified) | -16.4 | -8.0 | 1 | -8.5 | -2.3 | 2.3 | ·
COc1ccccc1-c1ccc(SCc2ccc([N+](=O)[O-])cc2)nn1 | · | · | 1 | -11.4 | -3.6 | 14.3* | 3.3
COc1ccc(OCC(=O)c2c(O)c3ccccc3oc2=O)cc1 | 35.0 | -19.9 | 1 | -12.3 | -2.9 | -0.8 | ·
O=C(Nc1cccc(C(F)(F)F)c1)C1CCCCC1 | -10.4 | -36.6 | 1 | -7.7 | -3.1 | 21.8* | 0.5
CCN(CC)C(=S)SCC(=O)c1ccccc1 | -6.7 | -2.4 | 1.1 | 27.2 | -6.6 | 0.4 | ·
O=[N+]([O-])c1ccc2ccn(C3OCC(O)C(O)C3O)c2c1 (stereo unspecified) | · | · | 1.1 | -10.8 | -5.2 | 0.9 | ·
CCS(=O)(=O)c1ccc(-c2csc(-c3ccc(Cl)cc3)n2)c(Cl)c1Cl | -24.6 | -22.8 | 1 | -4.2 | -1.7 | 11.5* | 3.2
CCOC(=O)c1sc(-c2ccccn2)nc1C | · | · | 1 | -2.5 | -3.6 | -0.1 | ·
O=c1[nH][nH]cc1C=Nc1ccccc1Cl | · | · | 1 | -2.0 | 1.6 | 1.3 | ·
Cc1ccccc1N1C(=O)CC1(C#N)c1ccc(OCc2ccccc2)cc1 (stereo unspecified) | 3.7 | -24.9 | 1 | -8.8 | -4.8 | 11.5* | 3.7
CC1(C)Cc2ccccc2-c2nnc(SCC(=O)Nc3nc4ccccc4s3)n21 | -11.6 | -13.3 | 0.7 | 3.5 | 31.9 | 1.4 | ·
CCCCOC(=O)c1ccc(NC(=O)/C=C/c2cccs2)cc1 | 1.4 | -19.4 | 1 | -1.5 | 2.4 | 15.4* | 6.2
CS(=O)(=O)N1CCC(C(=O)Nc2cccc(C(F)(F)F)c2)CC1 | -5.5 | -8.0 | 1 | -4.3 | 1.5 | -0.7 | ·
